Experiments:
Human adenovirus 5 [1] = assay: Antiviral activity against Adenovirus type 5 F2853-5b infected in human A549 cells assessed as inhibition of viral replication at 15 uM after 24 hrs by RT-PCR analysis; format: functional; conditions: Human mastadenovirus C, A549, 24 h
Method in brief: (§1)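 Ad5-infected A549 cells incubated with compound for 24 h. DNA was then extracted and newly synthesized viral DNA quantified by real-time PCR of the hexon gene, normalized to cellular RNaseP gene. […] EC50 determined for selected compounds.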

Human adenovirus 5 [2] = assay: Antiviral activity against Adenovirus type 5 F2853-5b infected in human A549 cells assessed as inhibition of viral replication at 5 uM after 24 hrs by RT-PCR analysis; format: functional; conditions: Human mastadenovirus C, A549, 24 h; method in brief: as §1
[3] = Cytotoxicity against human A549 cells assessed as viability at 60 uM after 24 hrs by XTT assay; format: cell-based; conditions: read-out: Activity
Method in brief: (§2)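 About 15000 A549 cells per well were seeded the day before. Compound was added in DMEM with 0.75 g/L NaHCO3 and 20 mM HEPES, then incubated 24 h at 37 °C, 5% CO2. XTT was added 4 h before reading formazan absorbance at 450 nm. Values are percentage viable cells, with DMSO baseline toxicity subtracted (0.15% DMSO at 30 μM, 0.30% at 60 μM).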

Human adenovirus 5 [4] = assay: Antiviral activity against Adenovirus type 5 F2853-5b infected in human A549 cells assessed as inhibition of viral replication after 24 hrs by RT-PCR analysis; format: functional, organism-based; conditions: Human mastadenovirus C, A549, 24 h; method in brief: as §1
[5] = Cytotoxicity against human A549 cells assessed as viability at 30 uM after 24 hrs by XTT assay; format: cell-based; conditions: read-out: Activity; method in brief: as §2
[6] = Chemical solubility of the compound in DMSO; format: physicochemical
[7] = Aqueous solubility of the compound in water; format: physicochemical; conditions: buffer

| SMILES | inhibition at 15 µM (Human adenovirus 5 [1]) [%] | inhibition at 5 µM (Human adenovirus 5 [2]) [%] | further results |
| --- | --- | --- | --- |
| O=C(Nc1cccc(C(=O)Nc2ccccc2C(=O)O)c1)c1ccccc1 | 39 | – | – |
| O=C(O)CCC(=O)Nc1ccccc1C(=O)Nc1ccccc1C(=O)O | 0 | 0 | – |
| CS(=O)(=O)Nc1ccccc1C(=O)Nc1ccccc1C(=O)O | 23 | 0 | – |
| Cc1ccc(S(=O)(=O)Nc2ccccc2C(=O)Nc2ccccc2C(=O)O)cc1 | 8 | 2 | – |
| O=C(Nc1ccccc1C(=O)Nc1cc(Cl)ccc1C(=O)O)c1ccccc1F | 61 | 0 | – |
| O=C(Nc1ccc(C(=O)Nc2ccccc2C(=O)O)cc1)c1ccccc1 | 47 | – | – |
| COc1ccc(C(=O)Nc2ccccc2C(=O)O)c(NC(=O)c2ccccc2F)c1 | 89 | 92 | viability at 24 h, 60 µM [3]: 94%; EC50 (Human adenovirus 5 [4]): 2300 nM; viability at 24 h, 30 µM [5]: 92% |
| Cc1ccccc1C(=O)Nc1ccccc1C(=O)Nc1ccc(C(=O)O)cc1 | 20 | 0 | – |
| COc1ccc(NC(=O)c2ccccc2NC(=O)c2ccccc2F)c(C(=O)O)c1 | 78 | 28 | – |
| COc1ccc(C(=O)O)c(NC(=O)c2ccccc2NC(=O)c2ccccc2F)c1 | 0 | 0 | – |
| O=C(Nc1cc(F)c(F)cc1C(=O)Nc1ccccc1C(=O)O)c1ccccc1F | 93 | 94 | viability at 24 h, 60 µM [3]: 96%; EC50 (Human adenovirus 5 [4]): 580 nM; viability at 24 h, 30 µM [5]: 96% |
| CCOC(=O)c1ccccc1NC(=O)c1cccc(NC(=O)c2ccccc2)c1 | 25 | – | – |
| O=C(Nc1ccccc1C(=O)Nc1ccccc1C(=O)O)c1ccc(F)cc1 | 95 | 76 | – |
| O=C(Nc1ccccc1C(=O)Nc1ccccc1)c1ccccc1 | 18 | – | – |
| COc1ccc(C(=O)Nc2ccccc2C(=O)Nc2ccccc2C(=O)O)cc1 | 67 | 0 | – |
| O=C(Nc1ccccc1C(=O)Nc1cc(F)c(F)cc1C(=O)O)c1ccccc1F | 0 | 0 | – |
| Cc1ccc(NC(=O)c2ccccc2NC(=O)c2ccccc2C(=O)O)cc1 | 0 | 0 | – |
| CCOC(=O)c1ccccc1NC(=O)c1ccc(NC(=O)c2ccccc2)cc1 | 15 | – | – |
| NC(=O)c1ccccc1NC(=O)c1cccc(NC(=O)c2ccccc2)c1 | 19 | 0 | – |
| O=C(Nc1ccccc1C(=O)Nc1ccccc1C(=O)O)c1cccc(F)c1 | – | 41 | – |
| CCOC(=O)c1ccc(NC(=O)c2ccccc2NC(=O)c2ccccc2)cc1 | 8 | – | – |

| SMILES | inhibition at 15 µM (Human adenovirus 5 [1]) [%] | inhibition at 5 µM (Human adenovirus 5 [2]) [%] | further results |
| --- | --- | --- | --- |
| O=C(Nc1ccccc1C(=O)Nc1ccccc1C(=O)O)c1ccccc1F | 98 | 96 | viability at 24 h, 60 µM [3]: 83%; EC50 (Human adenovirus 5 [4]): 2300 nM; viability at 24 h, 30 µM [5]: 85% |
| O=C(Cc1ccccc1NC(=O)c1ccccc1)Nc1ccccc1C(=O)O | 0 | 0 | – |
| CCOC(=O)c1cccc(NC(=O)c2ccccc2NC(=O)c2ccccc2)c1 | 0 | – | – |
| Cc1ccc(C(=O)Nc2ccccc2C(=O)Nc2ccccc2C)cc1 | 12 | 0 | – |
| Cc1ccc(C(=O)Nc2ccccc2C(=O)Nc2ccccc2C(=O)O)cc1 | 85 | 0 | – |
| O=C(Nc1cc(Cl)ccc1C(=O)Nc1ccccc1C(=O)O)c1ccccc1F | 78 | 57 | – |
| O=C(O)c1ccc(NC(=O)c2ccccc2NC(=O)c2ccccc2)cc1 | 8 | – | – |
| O=C(Nc1ccccc1C(=O)Nc1ccc(Cl)cc1C(=O)O)c1ccccc1F | 0 | 0 | – |
| O=C(O)c1ccccc1NC(=O)c1ccccc1NC(=O)C1CCCCC1 | 55 | 20 | – |
| Cc1ccccc1C(=O)Nc1cccc(C(=O)Nc2ccccc2C(=O)O)c1 | 7 | 5 | – |
| O=C(Cc1ccccc1)Nc1ccccc1C(=O)Nc1ccccc1C(=O)O | 21 | 32 | – |
| CCOC(=O)c1ccccc1NC(=O)c1ccccc1NC(=O)c1ccccc1 | – | – | solubility [6]: Insoluble; solubility [7]: Insoluble |
| O=C(Nc1ccccc1C(=O)Nc1ccccc1C(=O)O)c1ccccc1 | 91 | 89 | viability at 24 h, 60 µM [3]: 83%; viability at 24 h, 30 µM [5]: 82% |
| CC(C)(C)C(=O)Nc1ccccc1C(=O)Nc1ccccc1C(=O)O | 52 | 45 | – |
| COc1ccc(NC(=O)c2ccccc2F)c(C(=O)Nc2ccccc2C(=O)O)c1 | 97 | 91 | viability at 24 h, 60 µM [3]: 84%; EC50 (Human adenovirus 5 [4]): 1400 nM; viability at 24 h, 30 µM [5]: 84% |
| CC(=O)Nc1ccccc1C(=O)Nc1ccccc1C(=O)O | 24 | 4 | – |
| O=C(O)c1cccc(NC(=O)c2ccccc2NC(=O)c2ccccc2)c1 | 8 | – | – |
| Nc1ccn(C[C@@H](CO)OCP(=O)(O)O)c(=O)n1 [CIDOFOVIR] | – | – | viability at 24 h, 60 µM [3]: 98%; viability at 24 h, 30 µM [5]: 100% |
| O=C(O)Cc1ccccc1NC(=O)c1ccccc1NC(=O)c1ccccc1 | 0 | 0 | – |
| O=C(Nc1ccc(Cl)cc1C(=O)Nc1ccccc1C(=O)O)c1ccccc1F | 91 | 89 | viability at 24 h, 60 µM [3]: 88%; EC50 (Human adenovirus 5 [4]): 570 nM; viability at 24 h, 30 µM [5]: 91% |

Reference: ChEMBL document CHEMBL2040795, “Synthesis, biological evaluation, and structure-activity relationships of 2-[2-(benzoylamino)benzoylamino]benzoic acid analogues as inhibitors of adenovirus replication” (J Med Chem, 2012)
